# Experimental data from ChEMBL document CHEMBL4842330, “New nimesulide derivatives with amide/sulfonamide moieties: Selective COX-2 inhibition and antitumor effects” (Eur J Med Chem, 2021).
# The source made the active and inactive calls. No cut-off for these calls is given here.
# How the values were obtained:
# MCF7 [1] = test: Cytotoxicity against human MCF7 cells assessed as inhibition of cell growth after 48 hrs by SRB assay; assay type: functional, cell-based; settings: MCF7, 48 h
# Procedure, shortened: (§1)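 Cells seeded at 5 × 10⁴ cells/mL were held 24 h, then treated 48 h across final concentrations of 0–200 µM. They were fixed with 10% TCA for 1 h at 4 °C and stained with 0.04% SRB for 30 min. Bound dye was washed with 1% acetic acid, solubilised in 10 mM Tris base (pH 10.5) and read at 565 nm. IC50 derived from concentration–response curves.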
# PC-3 [2] = test: Cytotoxicity against human PC-3 cells assessed as cell viability at 100 uM after 48 hrs by MTT assay relative to control; assay type: functional; settings: read-out: Activity
# Procedure, shortened: (§2)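 Cells in exponential growth were seeded at 5 × 10⁴ cells/mL, held 24 h at 37 °C, then exposed to compound for 48 h. MTT was added to 1 mg/mL final for 2 h. Formazan was dissolved in DMSO and read at 570 nm, with 620 nm background subtraction. Final DMSO ≤1.0%; viability reported as percentage of control.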
# HT-29 [3] = test: Cytotoxicity against human HT-29 cells assessed as cell viability at 100 uM after 48 hrs by MTT assay relative to control; assay type: functional; settings: read-out: Activity; procedure, shortened: as §2
# HT-29 [4] = test: Cytotoxicity against human HT-29 cells assessed as inhibition of cell growth after 48 hrs by SRB assay; assay type: functional, cell-based; settings: HT-29, 48 h; procedure, shortened: as §1
# PC-3 [5] = test: Cytotoxicity against human PC-3 cells assessed as inhibition of cell growth after 48 hrs by SRB assay; assay type: functional, cell-based; settings: PC-3, 48 h; procedure, shortened: as §1
# MCF7 [6] = test: Cytotoxicity against human MCF7 cells assessed as cell viability at 100 uM after 48 hrs by MTT assay relative to control; assay type: functional; settings: read-out: Activity; procedure, shortened: as §2
# HUVEC = test: Cytotoxicity against human HUVEC cells assessed as inhibition of cell growth after 48 hrs by SRB assay; assay type: cell-based; procedure, shortened: as §1
# MCF7 [7] = test: Inhibition of colony formation in human MCF7 cells assessed as decrease in colonies incubated for 14 days by crystal violet staining based clonogenic assay; assay type: functional, cell-based; settings: time 14.0 day
# Procedure, shortened: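 MCF-7 cells seeded at 5 × 10² per well were allowed to attach for 24 h. Compound was then applied at increasing concentrations, with medium and compound renewed every 2 days for 14 days. Colonies were fixed in 75% methanol/25% acetic acid for 30 min, stained with 0.5% crystal violet for 30 min, and counted.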
# MCF7 [8] = test: Induction of apoptosis in human MCF7 cells assessed as upregulation of BAX protein expression measured after 24 hrs by Western blot analysis; assay type: functional, cell-based
# Procedure, shortened: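 MCF-7 cells seeded at 1 × 10⁶ cells/mL were exposed to compound for 24 h and lysed in RIPA buffer. Lysates were quantified by BCA, equally loaded, and run on a 12% SDS gel with 4% stacking gel. Blots were probed at 4 °C for BAX, BCL-2 and β-actin, then with HRP secondary, and detected by chemiluminescence. Band densitometry reported as relative change versus control.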
# MCF7 [9] = test: Induction of apoptosis in human MCF7 cells assessed as downregulation of Bcl-2 protein expression at 10 to 25 uM measured after 24 hrs by Western blot analysis; settings: dose 10-25 µM
# MCF7 [10] = test: Induction of apoptosis in human MCF7 cells assessed as increase in BAX/Bcl-2 ratio at 10 to 25 uM measured after 24 hrs by Western blot analysis; settings: dose 10-25 µM
# THP-1 [11] = test: Antiinflammatory activity in LPS-stimulated human THP-1 cells assessed as suppression of PGE2 release at 50 uM incubated for 24 hrs by ELISA relative to control; assay type: functional
# Procedure, shortened: (§3)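 THP-1 monocytes were differentiated with PMA (10 ng/mL, 24 h) and rested 24 h PMA-free. They were then given compound alongside 1 µg/mL LPS for 24 h. PGE₂ in supernatants was measured by ELISA and normalised to the BCA total protein of viable cells. Final DMSO ≤1.0%; at least three independent biological replicates.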
# RAW264.7 [12] = test: Inhibition of LPS-induced NO release in mouse RAW264.7 cells at 20 uM when treated with compound and LPS simultaneously measured after 24 hrs by Griess reagent based assay relative to control; assay type: functional
# Procedure, shortened: (§4)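 RAW264.7 cells were plated at 4 × 10⁵ cells/mL in phenol-free medium and left 24 h. They then received compound together with LPS (1 µg/mL) for 24 h. Nitrite in supernatants was measured by the Griess reaction and normalised to BCA total protein of viable cells. 1400W at 20 µM served as positive control.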
# RAW264.7 [13] = test: Inhibition of LPS-induced iNOS mRNA expression in mouse RAW264.7 cells assessed as downregulation of iNOS mRNA expression at 50 uM by RT-qPCR analysis relative to control; assay type: functional, cell-based
# Procedure, shortened: (§5)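 RAW264.7 cells were kept in high-glucose DMEM with 10% FBS. They were treated with compound alongside LPS stimulation. iNOS, TNF-α and IL-1β mRNA were quantified by qPCR using TaqMan probes, with β-actin as housekeeping gene, and expressed relative to LPS control. Final DMSO ≤1.0%.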
# [14] = Inhibition of LPS-induced iNOS mRNA expression in mouse RAW264.7 cells assessed as downregulation of iNOS mRNA expression at 20 uM by RT-qPCR analysis relative to control; assay type: functional; procedure, shortened: as §5
# THP-1 [15] = test: Antiinflammatory activity in LPS-stimulated human THP-1 cells assessed as suppression of COX-2 mRNA expression at 50 uM incubated for 24 hrs by ELISA relative to control; assay type: functional; settings: in the assay text read “by qPCR” for “by ELISA”
# Procedure, shortened: (§6)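 THP-1 monocytes plated at 1 × 10⁶ cells/mL, differentiated with 10 ng/mL PMA for 24 h, then rested 24 h in PMA-free medium. Cells were treated with compound and LPS stimulation. COX mRNA was quantified by qPCR with TaqMan probes against β-actin as housekeeping gene. Compound stocks in DMSO, final DMSO ≤1.0%.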
# [16] = biological target: COX-1 (Prostaglandin G/H synthase 1) (Homo sapiens, UniProt P23219); test: Inhibition of human recombinant COX-1 at 10 uM using arachidonic acid as substrate preincubated for 10 mins followed by substrate addition relative to control; settings: recombinant COX-1, probe arachidonic acid
# Chain of COX-1 (Prostaglandin G/H synthase 1) (P23219 whole entry): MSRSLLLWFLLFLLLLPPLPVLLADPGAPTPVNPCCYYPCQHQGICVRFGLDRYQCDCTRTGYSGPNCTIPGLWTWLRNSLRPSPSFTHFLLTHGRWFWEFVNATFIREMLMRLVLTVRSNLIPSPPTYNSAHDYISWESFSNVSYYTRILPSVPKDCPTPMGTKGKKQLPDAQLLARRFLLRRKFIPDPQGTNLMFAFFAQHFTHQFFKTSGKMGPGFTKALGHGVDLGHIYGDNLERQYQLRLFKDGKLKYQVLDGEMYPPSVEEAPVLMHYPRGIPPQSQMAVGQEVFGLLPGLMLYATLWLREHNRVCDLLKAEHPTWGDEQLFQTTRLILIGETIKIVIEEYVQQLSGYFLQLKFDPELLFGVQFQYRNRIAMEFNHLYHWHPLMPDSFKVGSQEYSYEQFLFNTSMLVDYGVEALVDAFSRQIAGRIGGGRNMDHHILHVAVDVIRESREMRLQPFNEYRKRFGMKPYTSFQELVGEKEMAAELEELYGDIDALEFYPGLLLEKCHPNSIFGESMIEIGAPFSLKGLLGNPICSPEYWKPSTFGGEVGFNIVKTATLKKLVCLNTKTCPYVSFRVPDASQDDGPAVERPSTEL
# [17] = Inhibition of LPS-induced IL-1 beta mRNA expression in mouse RAW264.7 cells at 50 uM by RT-qPCR analysis relative to control; assay type: functional; procedure, shortened: as §5
# THP-1 [18] = test: Antiinflammatory activity in LPS-stimulated human THP-1 cells assessed as suppression of COX-2 mRNA expression at 100 uM incubated for 24 hrs by ELISA relative to control; assay type: functional; settings: in the assay text read “by qPCR” for “by ELISA”; procedure, shortened: as §6
# RAW264.7 [19] = test: Inhibition of LPS-induced NO release in mouse RAW264.7 cells at 50 uM when treated with compound and LPS simultaneously measured after 24 hrs by Griess reagent based assay relative to control; assay type: functional; procedure, shortened: as §4
# [20] = Inhibition of LPS-induced TNF alpha mRNA expression in mouse RAW264.7 cells at 50 uM by RT-qPCR analysis relative to control; assay type: functional; procedure, shortened: as §5
# [21] = Inhibition of LPS-induced TNF alpha mRNA expression in mouse RAW264.7 cells at 20 uM by RT-qPCR analysis relative to control; assay type: functional; procedure, shortened: as §5
# [22] = biological target: T1, Prostaglandin G/H synthase 2 (Homo sapiens) (UniProt P35354); test: Inhibition of human recombinant COX-2 at 1 uM using arachidonic acid as substrate preincubated for 10 mins followed by substrate addition relative to control
# T1 sequence (whole entry): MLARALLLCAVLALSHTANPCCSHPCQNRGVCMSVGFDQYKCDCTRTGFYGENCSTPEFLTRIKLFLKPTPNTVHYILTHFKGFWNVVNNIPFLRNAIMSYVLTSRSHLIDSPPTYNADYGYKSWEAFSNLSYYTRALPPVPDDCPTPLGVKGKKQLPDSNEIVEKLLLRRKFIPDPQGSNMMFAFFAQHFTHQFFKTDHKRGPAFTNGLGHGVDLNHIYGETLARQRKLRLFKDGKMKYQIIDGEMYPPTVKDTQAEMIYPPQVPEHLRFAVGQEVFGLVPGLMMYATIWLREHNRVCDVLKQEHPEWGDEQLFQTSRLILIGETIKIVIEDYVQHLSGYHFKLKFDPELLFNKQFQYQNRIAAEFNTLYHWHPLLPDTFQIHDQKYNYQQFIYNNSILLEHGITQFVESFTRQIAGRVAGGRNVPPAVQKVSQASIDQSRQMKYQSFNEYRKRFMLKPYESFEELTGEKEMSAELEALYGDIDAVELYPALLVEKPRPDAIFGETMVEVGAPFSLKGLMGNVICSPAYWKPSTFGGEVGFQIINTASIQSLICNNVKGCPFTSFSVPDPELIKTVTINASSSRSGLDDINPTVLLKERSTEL
# [23] = Inhibition of LPS-induced IL-1 beta mRNA expression in mouse RAW264.7 cells at 20 uM by RT-qPCR analysis relative to control; assay type: functional; procedure, shortened: as §5
# THP-1 [24] = test: Antiinflammatory activity in LPS-stimulated human THP-1 cells assessed as suppression of PGE2 release at 100 uM incubated for 24 hrs by ELISA relative to control; assay type: functional; procedure, shortened: as §3
SMILES,viability at 100 µM (PC-3 [2]) [%],viability at 100 µM (HT-29 [3]) [%],viability at 100 µM (MCF7 [6]) [%],further results
COc1cccc2c1C(=O)c1c(O)c3c(c(O)c1C2=O)C[C@@](O)(C(=O)CO)C[C@@H]3O[C@H]1C[C@H](N)[C@H](O)[C@H](C)O1 [DOXORUBICIN],11.8,21,14.1,IC50 (MCF7 [1]): 0.16 µM; IC50 (HT-29 [4]): 0.15 µM; IC50 (PC-3 [5]): 16.9 µM; IC50 (HUVEC): 0.1 µM
CS(=O)(=O)Nc1ccc(NC(=O)c2ccc(C(N)=O)cc2)cc1Oc1ccccc1,88.7,64.4,53.1,–
CCOc1cc(NC(=O)c2ccc([N+](=O)[O-])cc2)ccc1NS(C)(=O)=O,84.8,114,116,–
COc1ccc(S(=O)(=O)Nc2ccc(NS(C)(=O)=O)c(OC(C)C)c2)cc1,68.6,102,130,–
CS(=O)(=O)Nc1ccc(NC(=O)c2ccc(F)cc2)cc1Oc1ccccc1,24.8,33.1,22.2,IC50 (MCF7 [1]): 11.3 µM; inhibition (MCF7 [7]): Dose-Dependent Effect; Activity (MCF7 [8]): Dose-Dependent Effect; IC50 (HT-29 [4]): 9.24 µM; Activity (MCF7 [9]): Active; IC50 (PC-3 [5]): > 100 µM; IC50 (HUVEC): > 200 µM; Activity (MCF7 [10]): Active
CC(C)Oc1cc(NC(=O)c2ccc(F)cc2)ccc1NS(C)(=O)=O,79.4,49.6,110,Activity (THP-1 [11]): 67%; inhibition at 20 µM (RAW264.7 [12]): 43%; inhibition (RAW264.7 [13]): Active; inhibition at 20 µM [14]: 40%; Activity (THP-1 [15]): 53%; inhibition at 10 µM [16]: 27.2%; inhibition at 50 µM [17]: 51%; Activity (THP-1 [18]): 61%; inhibition at 50 µM (RAW264.7 [19]): 46.4%; inhibition at 50 µM [20]: 57%; inhibition at 20 µM [21]: 44%; inhibition [22]: 72.8%; inhibition at 20 µM [23]: 45%; Activity (THP-1 [24]): 68%
CC(C)Oc1cc(NS(=O)(=O)c2ccc(F)cc2)ccc1NS(C)(=O)=O,75.5,92.9,130,–
CC(C)Oc1cc(NC(=O)c2ccc(C(N)=O)cc2)ccc1NS(C)(=O)=O,49.8,79.4,61.9,–
CCOc1cc(NS(=O)(=O)c2ccccc2[N+](=O)[O-])ccc1NS(C)(=O)=O,77.9,133,139,–
COc1ccc(C(=O)Nc2ccc(NS(C)(=O)=O)c(OC(C)C)c2)c([N+](=O)[O-])c1,94.2,111,63.5,–
CCOc1cc(NC(=O)c2ccc(F)cc2)ccc1NS(C)(=O)=O,90,80.1,64.4,–
COc1ccc(C(=O)Nc2ccc(NS(C)(=O)=O)c(OC(C)C)c2)cc1,65.8,67.9,153,–
CCOc1cc(NC(=O)c2cccc([N+](=O)[O-])c2)ccc1NS(C)(=O)=O,90.2,70.4,90.8,–
CCOc1cc(NS(=O)(=O)c2ccc([N+](=O)[O-])cc2)ccc1NS(C)(=O)=O,65.7,118,119,Activity (THP-1 [11]): 77%; inhibition at 20 µM (RAW264.7 [12]): 40.7%; Activity (THP-1 [15]): 47%; inhibition at 10 µM [16]: 21%; inhibition at 50 µM [17]: 22%; Activity (THP-1 [18]): 60%; inhibition at 50 µM (RAW264.7 [19]): 68%; inhibition at 50 µM [20]: 22%; inhibition at 20 µM [21]: 46%; inhibition [22]: 88%; inhibition at 20 µM [23]: 39%; Activity (THP-1 [24]): 44%
CC(C)Oc1cc(NS(=O)(=O)c2ccc([N+](=O)[O-])cc2)ccc1NS(C)(=O)=O,91.4,75.4,57.9,–
CCOc1cc(NS(=O)(=O)c2cccc([N+](=O)[O-])c2)ccc1NS(C)(=O)=O,75.5,116,127,–
CCOc1cc(NC(=O)c2ccccc2[N+](=O)[O-])ccc1NS(C)(=O)=O,100,112,122,–
CC(C)Oc1cc(NC(=O)c2ccc([N+](=O)[O-])cc2)ccc1NS(C)(=O)=O,81,124,101,–
